Tests used:
[1] = target: Beta-3 adrenergic receptor (Homo sapiens, UniProt P13945); experiment: Intrinsic activity at human beta3-adrenergic receptor expressed in CHO cells assessed as increase of cAMP level after 30 mins relative to isoproterenol; format: functional, cell-based
How it was run: (§1)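 Stably transfected CHO cells expressing human β1, β2 or β3 or marmoset β3 receptor were grown in Ham's F-12 with 10% FBS and geneticin, seeded at 2×10⁴ cells/well and grown about 20 h. Cells spent 15 min serum-free, then 30 min with compound in medium containing HEPES and isobutylmethylxanthine. Lysate cAMP was measured by kit. […] EC50 is the half-maximal concentration for each compound.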

[2] = target: T1, Beta-2 adrenergic receptor (Homo sapiens, UniProt P07550); experiment: Agonist activity at human beta2-adrenergic receptor expressed in CHO cells assessed as increase of cAMP level after 30 mins; format: functional, cell-based; how it was run: as §1
Target sequence in this assay (P07550 whole entry): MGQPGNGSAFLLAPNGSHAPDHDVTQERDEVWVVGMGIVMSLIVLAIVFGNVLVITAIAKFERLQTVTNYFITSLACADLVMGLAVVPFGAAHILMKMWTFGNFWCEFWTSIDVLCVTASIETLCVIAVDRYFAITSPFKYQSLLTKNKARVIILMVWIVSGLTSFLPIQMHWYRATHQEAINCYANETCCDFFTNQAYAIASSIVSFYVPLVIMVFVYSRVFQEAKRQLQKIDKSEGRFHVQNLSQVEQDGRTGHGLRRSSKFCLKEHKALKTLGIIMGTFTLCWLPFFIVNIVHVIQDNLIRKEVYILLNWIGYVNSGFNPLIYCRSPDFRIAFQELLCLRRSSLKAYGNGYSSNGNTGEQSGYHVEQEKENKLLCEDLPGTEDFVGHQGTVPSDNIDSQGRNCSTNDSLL

[3] = target: T1, Beta-2 adrenergic receptor; experiment: Intrinsic activity at human beta2-adrenergic receptor expressed in CHO cells assessed as increase of cAMP level after 30 mins relative to isoproterenol; format: functional, cell-based; how it was run: as §1
Target sequence in this assay (P07550 whole entry, looked up): as the sequence (P07550 whole entry) above

Homo sapiens [4] = species on record: Homo sapiens; experiment: Selectivity ratio of EC50 for human beta1-adrenergic receptor to EC50 for human beta3-adrenergic receptor
[5] = target: T2, Alpha-1A adrenergic receptor (Homo sapiens, UniProt P35348); experiment: Agonist activity at human alpha1A-adrenergic receptor expressed in HEK293 cells assessed as calcium flux by fluorescence assay; format: functional, cell-based
T2 sequence (P35348 whole entry): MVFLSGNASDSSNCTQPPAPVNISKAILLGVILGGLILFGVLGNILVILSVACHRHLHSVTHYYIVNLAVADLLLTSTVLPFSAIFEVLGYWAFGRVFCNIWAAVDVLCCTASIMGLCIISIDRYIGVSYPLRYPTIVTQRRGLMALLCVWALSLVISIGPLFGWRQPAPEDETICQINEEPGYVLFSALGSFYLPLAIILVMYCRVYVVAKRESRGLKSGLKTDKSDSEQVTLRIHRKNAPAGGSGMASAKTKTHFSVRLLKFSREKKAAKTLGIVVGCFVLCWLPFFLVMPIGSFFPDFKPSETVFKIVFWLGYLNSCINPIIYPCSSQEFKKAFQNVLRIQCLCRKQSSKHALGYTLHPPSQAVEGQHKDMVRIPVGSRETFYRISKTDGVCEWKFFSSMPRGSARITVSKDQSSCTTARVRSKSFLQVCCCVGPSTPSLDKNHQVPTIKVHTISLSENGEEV

Homo sapiens [6] = species on record: Homo sapiens; experiment: Selectivity ratio of EC50 for human alpha1A-adrenergic receptor to EC50 for human beta3-adrenergic receptor
[7] = target: T3, Alpha-1D adrenergic receptor (Homo sapiens, UniProt P25100); experiment: Agonist activity at human alpha1D-adrenergic receptor
T3 sequence (P25100 whole entry): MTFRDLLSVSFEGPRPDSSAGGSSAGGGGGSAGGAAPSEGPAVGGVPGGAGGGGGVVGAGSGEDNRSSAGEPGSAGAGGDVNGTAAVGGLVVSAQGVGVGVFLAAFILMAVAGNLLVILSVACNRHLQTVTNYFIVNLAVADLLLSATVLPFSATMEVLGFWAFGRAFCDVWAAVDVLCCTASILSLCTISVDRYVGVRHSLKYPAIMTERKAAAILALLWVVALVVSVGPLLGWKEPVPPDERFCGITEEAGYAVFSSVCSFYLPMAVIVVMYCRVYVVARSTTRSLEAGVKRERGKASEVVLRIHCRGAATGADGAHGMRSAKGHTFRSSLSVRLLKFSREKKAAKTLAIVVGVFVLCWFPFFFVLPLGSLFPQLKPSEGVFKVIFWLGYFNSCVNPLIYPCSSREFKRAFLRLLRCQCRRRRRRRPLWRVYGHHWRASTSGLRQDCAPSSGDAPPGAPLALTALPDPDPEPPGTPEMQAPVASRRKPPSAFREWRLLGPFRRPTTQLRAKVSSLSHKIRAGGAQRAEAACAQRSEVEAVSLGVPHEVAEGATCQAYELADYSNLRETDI

[8] = target: T4, Alpha-2A adrenergic receptor (Homo sapiens, UniProt P08913); experiment: Agonist activity at human alpha2A-adrenergic receptor
T4 sequence (P08913 whole entry): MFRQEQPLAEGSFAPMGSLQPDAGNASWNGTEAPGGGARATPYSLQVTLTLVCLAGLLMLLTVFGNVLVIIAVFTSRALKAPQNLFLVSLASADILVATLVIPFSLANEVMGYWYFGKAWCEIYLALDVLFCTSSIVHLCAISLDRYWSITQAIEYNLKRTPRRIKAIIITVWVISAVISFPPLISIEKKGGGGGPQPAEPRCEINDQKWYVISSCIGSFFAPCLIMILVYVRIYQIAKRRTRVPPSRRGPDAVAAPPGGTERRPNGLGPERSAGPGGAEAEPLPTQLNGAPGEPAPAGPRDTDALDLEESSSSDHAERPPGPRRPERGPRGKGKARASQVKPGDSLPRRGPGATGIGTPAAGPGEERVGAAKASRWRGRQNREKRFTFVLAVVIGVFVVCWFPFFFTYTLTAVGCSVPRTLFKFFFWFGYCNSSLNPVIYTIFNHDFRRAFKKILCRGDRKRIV

[9] = target: T5, Alpha-2C adrenergic receptor (Homo sapiens, UniProt P18825); experiment: Agonist activity at human alpha2C-adrenergic receptor
T5 sequence (P18825 whole entry): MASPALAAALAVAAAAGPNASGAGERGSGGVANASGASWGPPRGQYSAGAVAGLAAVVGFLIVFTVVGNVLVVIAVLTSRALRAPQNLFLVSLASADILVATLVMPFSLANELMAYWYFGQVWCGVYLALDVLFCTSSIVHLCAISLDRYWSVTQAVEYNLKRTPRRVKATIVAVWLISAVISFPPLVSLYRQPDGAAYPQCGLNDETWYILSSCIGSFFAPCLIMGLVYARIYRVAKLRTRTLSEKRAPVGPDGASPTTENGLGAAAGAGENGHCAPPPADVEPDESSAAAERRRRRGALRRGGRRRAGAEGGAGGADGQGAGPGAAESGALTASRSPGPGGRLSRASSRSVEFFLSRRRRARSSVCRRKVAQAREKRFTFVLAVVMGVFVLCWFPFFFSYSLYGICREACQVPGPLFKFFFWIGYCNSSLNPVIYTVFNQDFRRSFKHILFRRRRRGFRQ

Rattus norvegicus = experiment: Cardiotoxicity in anesthetized Sprague-Dawley rat assessed as decrease in mean blood pressure at 3 mg/kg, iv measured for 30 mins relative to control; format: toxicity, organism-based; parameters: scale not given: the % may be the effect or the level left; conditions: in vivo, 0.5 h
How it was run: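 Male Sprague-Dawley rats (200-300 g) were anesthetized with sodium pentobarbital (50 mg/kg i.p. plus 25 mg/kg s.c.). The compound was injected via the cannulated left femoral vein once BP and HR were stable, and HR and MBP were recorded for 30 min. Results are the maximum % increase or decrease from baseline, as mean ± SEM. Where given, silodosin (0.01 mg/kg iv) preceded the compound.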

Beta-3 adrenergic receptor, sequence (P13945 whole entry, looked up): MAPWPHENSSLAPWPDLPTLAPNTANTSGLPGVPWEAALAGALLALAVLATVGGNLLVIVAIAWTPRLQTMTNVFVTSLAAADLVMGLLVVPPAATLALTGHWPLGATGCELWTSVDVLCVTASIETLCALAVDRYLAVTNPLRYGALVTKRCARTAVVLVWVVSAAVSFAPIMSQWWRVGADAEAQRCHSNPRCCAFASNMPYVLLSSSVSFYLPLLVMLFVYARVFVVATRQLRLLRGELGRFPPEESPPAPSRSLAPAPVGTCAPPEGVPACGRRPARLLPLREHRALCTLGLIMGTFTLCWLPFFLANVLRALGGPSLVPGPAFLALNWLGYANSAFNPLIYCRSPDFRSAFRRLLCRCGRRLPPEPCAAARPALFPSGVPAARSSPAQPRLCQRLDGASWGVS

Cc1n[nH]c2cc(OCCNC[C@H](O)c3cccc(NS(C)(=O)=O)c3)ccc12
Intrinsic activity [1]: 82%
EC50 [2]: > 10 µM
Intrinsic activity [3]: 4%
Ratio EC50 (Homo sapiens [4]): > 476
EC50 [5]: 0.219 µM
Ratio EC50 (Homo sapiens [6]): 10
EC50 [7]: > 10 µM
EC50 [8]: > 10 µM
EC50 [9]: > 10 µM
Activity (Rattus norvegicus): 8.5%

Reference: ChEMBL document CHEMBL3600378 (J Med Chem, 2015)
